Compounds with a hit are over-represented: about 3% of the library has one in this group of screens.
Lipid droplet: modulators of hepatic lipid droplet formation; AML12 mouse hepatocytes, oleate lipid droplets, BODIPY imaging; inhibition, % at 6.5 µM; actives 0.4% (n = 240,000); AID 1656;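 active means lipid droplet intensity inhibited by at least 50%, with more than 500 cells counted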
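System: AML12 hepatocytes (mouse). Probe or stimulus: oleic acid at 100 µM to induce lipid droplet formation. Times: overnight treatment with compound plus oleate. Detection: Image-based BODIPY and DAPI two-channel analysis. Evaluation: percent inhibition of filter-corrected integrated lipid droplet intensity per well.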
GC-B act: GC-B (human) receptor activation. activation, % at 10 µM. actives 0.11% (n = 370,000). P20594. HEK293-GC-B cells, CNP EC30, cGMP TR-FRET; 0% at EC30 CNP, 100% saturating CNP;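 active means activation at 10 µM reaching about 35% in either raw or pattern-adjusted values, limit read from the data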
GC-A act: GC-A (human) enzyme activation. HEK293 GC-A cells, cGMP TR-FRET, EC30 ANP; 0% at EC30 ANP, 100% saturating ANP. activation, % at 10 µM. actives 0.14% (n = 370,000). AID 1671463; in the data active means activation above about 40%
NR3A LBD binder: modulators (binders) of human NR3A ligand-binding domain; NR3A LBD differential scanning fluorimetry, Tm shift; 0% = protein alone, 100% = glycine-bound protein; Tm shift relative to glycine control, % at 25 µM; actives 2.5% (n = 340,000); AID 1259313;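 active means melting temperature shift of at least 10% of the positive control shift, at one fixed dose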
GASC-1 inh: human JMJD2C demethylase inhibition; GST-JMJD2C(1-420) H3K9me3 demethylation, DELFIA europium; inhibition, % at 2.35 µM; actives 0.069% (n = 330,000);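 active means more than half of a compound's replicate wells show inhibition beyond 50%, single wells judged on their own value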;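 further: signal counts dimethyl H3K9 product captured on neutravidin plate; 0% = median of DMSO wells and 100% = 0.3 times that DMSO median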
aDG glyco up: alpha-DG glycosylation activation; actives 0.22% (n = 360,000); Pro5-aDG cells, alpha-DG glycosylation AlphaScreen (IIH6); 0% Pro5, 100% B10-LARGE cell signal; activation, % at 10 µM; AID 624168;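 active means activation of at least 8% versus controls, or a plate z-score of at least 8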;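 further: Pro5 are CHO cells carrying HIG-tagged alpha-DG that lacks glycosylation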
The depositor's hits bear a star; x = no result shown.

SMILES | Lipid droplet | GC-B act | GC-A act | NR3A LBD binder | GASC-1 inh | aDG glyco up
O=C(CC1Nc2ccccc2NC1=O)NCCCN1CCCCCC1 (stereo not drawn) | x | -4 | -6 | -2 | -1 | 0
CCOCCOC(=O)COc1ccc2c(-c3ccccc3)cc(=O)oc2c1 | 0 | 7 | 52* | 1 | 0 | 0
CCSc1nnc(NC(=O)CSc2nc(CC)nc3c2c(=O)n(C)c(=O)n3C)s1 | -4 | 0 | -3 | 14* | 3 | 0
Cc1nc(NC(C)c2ccccc2)c2c3c(sc2n1)CCC3 (stereo not drawn) | x | x | x | 1 | 7 | 1
Cc1ccc(S(=O)(=O)/N=C2/NC(=O)/C(=C/c3cc([N+](=O)[O-])ccc3O)S2)cc1 | -3 | 2 | 2 | 28* | -10 | 0
CC(C)C(=O)N1CC[C@H]2[C@H](CCCN2Cc2ccc(F)cc2)C1 | x | 9 | 0 | x | x | x
Cc1cc2c(cc1C)CSC(c1ccccc1OC(=O)C(C)(C)C)SC2 | -9 | -4 | 3 | 2 | -1 | 0
N#Cc1ccc(Cn2ccc3ccc(-c4ccc5ccn(C(=O)C6CCCCC6)c5c4)cc32)cc1 | x | 7 | 3 | x | x | x
COc1ccc(S[C@]2(C(=O)N3CCOCC3)CC(=O)N(C(=O)c3ccccc3)[C@@H]2c2ccc(OC)cc2)cc1 | x | -9 | -5 | x | x | x
CCCOc1ccc(C(=O)Nc2nc(C)c(Cc3ccc4c(c3)OCO4)s2)cc1 | 41 | -5 | -4 | -2 | -3 | 0
O=C(OC12CCCN(C1)/C(=C/c1ccncc1)C2)C1CCCCC1 (stereo not drawn) | x | -6 | 4 | x | x | x
Cc1ccc(C(=O)Nc2ccc(NC(=O)c3cccs3)cc2)cc1[N+](=O)[O-] | -4 | -5 | 1 | 29* | -1 | 0
CCN(CC)C(=O)CC[C@@H]1CC[C@]2(CCCN(Cc3nccs3)C2)O1 | x | 7 | 2 | x | x | x
COC(=O)CC[C@H](/C=C/C(=O)OC(C)(C)C)Sc1ccc(C(C)(C)C)cc1 | x | 5 | -2 | x | x | x
COC(=O)c1ccc(S(=O)(=O)N2CCC(NC(=O)CCC3CCCC3)CC2)cc1 | x | 2 | 0 | x | x | x
c1ccc(CCNc2ncnc3ccccc23)cc1 | -8 | 6 | 3 | 1 | 11 | 8.7*
Fc1ccc(NC(=S)NCCc2ccc(Cl)cc2)cc1 | -4 | -1 | -1 | 23* | -9 | 0
CCOC(=O)c1sc(NC(=O)c2sccc2C)cc1C | x | 23 | 12 | 11* | 6 | 0
O=c1cc(CSc2nc3ccccc3c(=O)[nH]2)c2ccc(O)cc2o1 | 5 | 18 | 1 | 29* | -37 | 2
O=C(c1ccccc1F)N1CCN(c2ccccc2F)CC1 | x | 0 | -3 | 12* | 0 | 0
NC(=O)[C@@H]1CC2(CC(c3cccc(NC(=O)COc4ccc(Cl)cc4)c3)=NO2)CN1C(=O)COc1ccc(Cl)cc1 (stereo partly drawn) | -3 | -1 | -2 | 23* | -11 | 0
Cc1ccn2c(C(=O)CSc3ccccc3Cl)c(C)nc2c1 | -2 | -3 | 0 | 14* | 7 | 0
Cc1nc2ccc(S(=O)(=O)NCC(=O)N(C)Cc3ccccc3F)cc2s1 | x | 9 | 4 | x | x | x
CCOc1cc(/C=C/c2ccc3cccc([N+](=O)[O-])c3n2)ccc1OCC(=O)N(C)C | 4 | 3 | 2 | -8 | -6 | -1
O=C(CCN1CCN(c2ccccc2)CC1)c1ccc(Br)cc1 | x | 0 | 40* | 3 | -3 | 0
CC(=O)c1cccc(NC(=O)C(C)OC(=O)c2cc(C)oc2C)c1 (stereo not drawn) | x | -1 | 2 | 1 | x | 0
CN(Cc1cn(Cc2ccccc2)nn1)S(=O)(=O)c1ccccc1Br | x | 1 | 1 | x | x | x
O=C(O)c1ccc(N=NNc2cccc([N+](=O)[O-])c2)cc1 | -3 | -2 | 6 | -2 | -5 | 0

From PubChem
